Results on 18 compounds are retold here after ChEMBL document CHEMBL4002578, “α-Glucosidase Inhibitors from the Marine-Derived Fungus Aspergillus flavipes HN4-13” (J Nat Prod, 2016).

Series [1] is described as follows: Cytotoxicity against human Caco2 cells measured after 72 hrs by MTT assay. It counts as cell-based. The settings on record: Caco-2 cells. In short, it runs like this: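 Caco-2 viability was measured by MTT, and the median cytotoxic concentration (CC50) was derived.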
Series [2] in a line: Inhibition of human alpha-glucosidase expressed in Saccharomyces cerevisiae using p-nitophenyl-alpha-glucopyranoside as substrate pretreated with substrate for 15 mins followed by enzyme addition measured after 15 mins. In short, it runs like this: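 Enzyme from a recombinant gene expressed in Saccharomyces cerevisiae, diluted to 0.2 U/mL in 0.01 M PBS. Compound, at three concentrations in sodium phosphate buffer pH 6.8, was mixed with 2.5 mM pNPG stock and held 15 min at 37 °C. Enzyme was then added for a further 15 min at 37 °C, and absorbance was read at 405 nm. The no-enzyme blank was subtracted, and IC50 was taken as the concentration giving 50% inhibition.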

In series [3] the test system is A549. Nature of the series: Cytotoxicity against human A549 cells assessed as growth inhibition at 10 uM measured after 72 hrs by CCK-8 assay relative to control. Type of series: functional. To be noted: A549, 72 h, read-out: GI.
Series [4] is described as follows: Non-competitive inhibition of human alpha-glucosidase expressed in Saccharomyces cerevisiae using varying levels of p-nitophenyl-alpha-glucopyranoside as substrate pretreated with substrate for 15 mins followed by enzyme addition measured after 15 mins by Lineweaver-burk plot analysis.
The nature of series [5]: Selectivity index, ratio of CC50 for human Caco2 cells to IC50 for human alpha-glucosidase expressed in Saccharomyces cerevisiae. In short, it runs like this: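 SI was calculated as Caco-2 CC50 (MTT) divided by the α-glucosidase IC50 from the pNPG assay.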
Series [6] deals with MCF7. Nature of the series: Cytotoxicity against human MCF7 cells assessed as growth inhibition at 10 uM measured after 72 hrs by CCK-8 assay relative to control. It counts as functional. To be noted: MCF7, 72 h, read-out: GI.
Series [7] concerns K562. Nature of the series: Cytotoxicity against human K562 cells assessed as growth inhibition at 10 uM measured after 72 hrs by CCK-8 assay relative to control. It counts as functional. The settings on record: K562, 72 h, read-out: GI.
In series [8] the test system is Jurkat. Nature of the series: Cytotoxicity against human Jurkat cells assessed as growth inhibition at 10 uM measured after 72 hrs by CCK-8 assay relative to control. It counts as functional. The settings on record: read-out: GI.
The nature of series [9]: Competitive inhibition of human alpha-glucosidase expressed in Saccharomyces cerevisiae using varying levels of p-nitophenyl-alpha-glucopyranoside as substrate pretreated with substrate for 15 mins followed by enzyme addition measured after 15 mins by Lineweaver-burk plot analysis.
Series [10] has as its system HepG2. Nature of the series: Cytotoxicity against human HepG2 cells assessed as growth inhibition at 10 uM measured after 72 hrs by CCK-8 assay relative to control. To be noted: HepG2, 72 h, read-out: GI. Type of series: functional.

Where a name gives a salt, the structure may show the parent alone.

Compound `Cc1c(O)c(O)c(O)c(C=O)c1-c1cc2c(C=O)c(C)c(O)c(O)c2o1` yielded a CC50 at 72 h in [1] of more than 800 µM. Also, the IC50 in series [2] was determined as 33 µM. Further, the inhibition of growth at 10 µM in series [3], in series [6], in series [7], in series [8] and in series [10] was less than 34% in each case. Further, the values for the inhibitory constant (Ki) in [4] and in series [9] were 7.2 µM and 2.5 µM, respectively. Moreover, the “Ratio CC50/IC50” value in series [5] is more than 24.

Take `COc1cc(/C=C2\OC(=O)C(c3ccc(O)cc3)=C2O)ccc1O`: in series [2], the IC50 lay within 120 to 1300 µM. The inhibition of growth at 10 µM in series [3], in [6], in series [7], in series [8] and in series [10] was less than 34% throughout.

Regarding `COC(=O)c1cc(O)cc(OC)c1Oc1cc(C)c(Cl)c(O)c1C(=O)O`, in series [2], the concentration for half-maximal inhibition (IC50) is 120 to 1300 µM. For the same compound, the inhibition of growth at 10 µM in [3], in series [6], in series [7], in series [8] and in series [10] was less than 34% in each case.

In turn, `COc1cc(O)cc(C(=O)O)c1Oc1cc(C)cc(O)c1C(=O)O` displayed a cytotoxic concentration (CC50) at 72 h in [1] of more than 800 µM. Moreover, the IC50 in series [2] amounted to 9.9 µM. In addition, the inhibition of growth at 10 µM in series [3], in series [6], in [7], in series [8] and in [10] was less than 34% each time. Moreover, the inhibition constant (Ki) is 0.6 µM in [4] and 1.4 µM in series [9]. Further, in series [5], the “Ratio CC50/IC50” value was more than 81.

In series [1], `COC(=O)[C@]1(Cc2ccc3c(c2)CCC(C)(C)O3)OC(=O)C(O)=C1c1ccc(O)cc1` came in with a CC50 at 72 h of more than 800 µM. The 50% inhibitory concentration (IC50) in [2] was found to be 37 µM. For the same compound, the inhibition of growth at 10 µM in series [3], in [6], in series [7], in [8] and in [10] was less than 34% each time. Besides, the Ki in series [4] stood at 2.1 µM. For the same compound, the “Ratio CC50/IC50” value in [5] is more than 22.

With `COC(=O)c1cc(O)cc(OC)c1C(=O)c1c(O)cc(C)c(Cl)c1O`, the IC50 in [2] lay in the range of 120 to 1300 µM. The inhibition of growth at 10 µM in series [3], in series [6], in series [7], in series [8] and in series [10] was less than 34% in each case.

Compound `COC(=O)[C@@]1(O)OC(=O)C(Cc2ccc3c(c2)CCC(C)(C)O3)=C1c1ccc(O)cc1` returned a CC50 at 72 h in [1] of 278 µM. Moreover, the 50% inhibitory concentration (IC50) in [2] is 57 µM. Also, the inhibition of growth at 10 µM in [3], in [6], in [7], in series [8] and in series [10] was less than 34% throughout. In addition, the values for the inhibition constant (Ki) in [4] and in series [9] were 14 µM and 3.4 µM, respectively. For the same compound, in [5], the “Ratio CC50/IC50” value turned out to be 4.8.

As for `CC1(C)CCc2cc(CC3=C(c4ccc(O)cc4)[C@@](O)(C(=O)O)OC3=O)ccc2O1`, the cytotoxic concentration (CC50) at 72 h in [1] was more than 800 µM. The IC50 in series [2] was found to be 95 µM. The inhibition of growth at 10 µM in series [3], in [6], in series [7], in series [8] and in series [10] was less than 34% throughout. The inhibitory constant (Ki) in series [4] is 4.7 µM; in series [9], 9.2 µM. Also, the “Ratio CC50/IC50” value in [5] is listed as more than 8.5.

With `CC1(C)CCc2cc(CC3OC(=O)C(O)=C3c3ccc(O)cc3)ccc2O1` (configuration not stated), in [1], the half-maximal cytotoxic concentration (CC50) at 72 h was more than 800 µM. Further, the IC50 in series [2] was 34 µM. In addition, the inhibition of growth at 10 µM in series [3], in series [6], in series [7], in [8] and in series [10] was less than 34% throughout. The Ki in series [4] was 0.43 µM. The “Ratio CC50/IC50” value in series [5] is on record as more than 24.

In the case of `CCOC(=O)[C@@]1(O)OC(=O)C(Cc2ccc3c(c2)CCC(C)(C)O3)=C1c1ccc(O)cc1`, the CC50 at 72 h in series [1] was determined as 519 µM. Besides, in series [2], the IC50 was determined as 44 µM. The inhibition of growth at 10 µM in series [3], in series [6], in series [7], in series [8] and in series [10] was less than 34% each time. Also, the figures for the inhibition constant Ki in [4] and in series [9] were 19 µM and 2.5 µM, respectively. Also, the “Ratio CC50/IC50” value in series [5] is listed as 12.

On to `C[C@H]1O[C@H](O[C@H]2[C@H](O)[C@@H](O)[C@@H](O[C@H]3[C@H](O)[C@@H](O)C(O)O[C@@H]3CO)O[C@@H]2CO)[C@H](O)[C@@H](O)[C@@H]1N[C@H]1C=C(CO)[C@@H](O)[C@H](O)[C@H]1O` (some centres not stated) [ACARBOSE], for which, in series [2], the half-maximal inhibitory concentration (IC50) came to 101 µM.

For the compound `COC(=O)c1cc(O)cc(OC)c1Oc1cc(C)cc(O)c1C(=O)O` [ASTERRIC ACID], the inhibition of growth at 10 µM in [3], in [6], in [7], in [8] and in series [10] was less than 34% in each case.

`COC(=O)c1cc(O)cc(OC)c1C(=O)c1c(O)c(Cl)c(C)c(Cl)c1O` [DIHYDROGEODIN]: the IC50 in series [2] was in the range of 120 to 1300 µM. Also, the inhibition of growth at 10 µM in series [3], in series [6], in series [7], in [8] and in [10] was less than 34% throughout.

Consider `COc1cccc2c1C(=O)c1c(O)c3c(c(O)c1C2=O)C[C@@](O)(C(=O)CO)C[C@@H]3O[C@H]1C[C@H](N)[C@H](O)[C@H](C)O1` [DOXORUBICIN HYDROCHLORIDE], for which the inhibition of growth at 10 µM in [3], in [6], in series [7], in [8] and in series [10] was less than 34% throughout.

`OC[C@H]1NC[C@H](O)[C@@H](O)[C@@H]1O` [DUVOGLUSTAT]: the IC50 in series [2] was 79 µM.

Regarding `Cc1cc(O)c2c(c1)C(=O)c1cc(O)cc(O)c1C2=O` [EMODIN], in [1], the half-maximal cytotoxic concentration (CC50) at 72 h is more than 800 µM. In addition, the IC50 in [2] came to 19 µM. In addition, the inhibition of growth at 10 µM in series [3], in series [6], in [7], in series [8] and in series [10] was less than 34% in each case. The inhibition constant Ki in [4] amounted to 0.79 µM. Further, in [5], the “Ratio CC50/IC50” value is given as more than 43.

Consider `COC(=O)c1cc(O)cc(OC)c1Oc1c(Cl)c(C)c(Cl)c(O)c1C(=O)O` [GEODIN HYDRATE], for which the half-maximal cytotoxic concentration (CC50) at 72 h in [1] was more than 800 µM. For the same compound, the IC50 in series [2] was found to be 55 µM. The inhibition of growth at 10 µM in [3], in series [6], in series [7], in [8] and in series [10] was less than 34% each time. Moreover, the Ki in [4] was determined as 5.5 µM; in [9], 6.3 µM. In addition, the “Ratio CC50/IC50” value in series [5] is more than 15.

Take `COC(=O)c1cc(O)cc(OC)c1Oc1c(Cl)c(C)c(Cl)c(O)c1C(=O)OC` [METYL DICHLOROASTERRATE]: in series [1], the cytotoxic concentration (CC50) at 72 h is more than 800 µM. Moreover, the IC50 in series [2] was determined as 90 µM. In addition, the inhibition of growth at 10 µM in [3], in series [6], in [7], in series [8] and in series [10] was less than 34% throughout. Moreover, the inhibition constant Ki in series [4] is 2.8 µM. In series [5], the “Ratio CC50/IC50” value is on record as more than 8.9.
